# In ChEMBL document CHEMBL1629645 (Antimicrob Agents Chemother, 2009):
# Calls of active or inactive are those of the source. No cut-off for these calls is given here.
# Assays:
# [1] = Half life in cage fluid of Albino guiena pig at 10 mg/kg, ip; format: ADME, organism-based, Cavia porcellus; parameters: dose 10 mg/kg, route intraperitoneal; details: guinea pig, in vivo
# [2] = Tmax in cage fluid of Albino guiena pig at 10 mg/kg, ip; format: ADME, organism-based, Cavia porcellus; parameters: dose 10 mg/kg, route intraperitoneal; details: guinea pig
# Staphylococcus aureus [3] = assay: Antibacterial activity against methicillin-resistant Staphylococcus aureus ATCC 43300 during logarithmic growth phase by macrodilution method; format: functional
# [4] = Cmax in cage fluid of Albino guiena pig at 10 mg/kg, ip after 12 hrs; format: ADME, organism-based, Cavia porcellus, Interstitial fluid; parameters: dose 10 mg/kg, route intraperitoneal; details: guinea pig
# Staphylococcus aureus [5] = assay: Antibacterial activity against methicillin-resistant Staphylococcus aureus ATCC 43300 by macrodilution method; format: functional
# How it was run: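 Broth macrodilution MIC in Mueller-Hinton broth per CLSI. Inoculum 1 × 10^5 to 5 × 10^5 CFU/ml. Ten twofold drug dilutions, 18 h at 37°C without shaking. MIC is the lowest concentration with no visible growth. Triplicate.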
# [6] = Cmin in cage fluid of Albino guiena pig at 10 mg/kg, ip after 12 hrs; format: ADME, organism-based, Cavia porcellus; parameters: dose 10 mg/kg, route intraperitoneal; details: guinea pig, read-out: Cmin
# Staphylococcus aureus [7] = assay: Antibacterial activity against methicillin-resistant Staphylococcus aureus ATCC 43300 during stationary growth phase by macrodilution method; format: functional
# [8] = AUC (0 to 24 hrs) in cage fluid of Albino guiena pig at 10 mg/kg, ip; format: ADME, organism-based, Cavia porcellus; parameters: time < 24 hr, dose 10 mg/kg, route intraperitoneal; details: guinea pig
# [9] = AUC (0 to 24 hrs) in cage fluid of Albino guiena pig at 25 mg/kg, ip; format: ADME, organism-based, Cavia porcellus; parameters: time < 24 hr, dose 25 mg/kg, route intraperitoneal; details: guinea pig
# [10] = Half life in cage fluid of Albino guiena pig at 50 mg/kg, ip; details: guinea pig
# Staphylococcus aureus [11] = assay: Antibacterial activity against methicillin-resistant Staphylococcus aureus ATCC 43300 infected in Albino guiena pig assessed as no. of culture-negative cage fluid samples at 75 mg/kg measured on day 10 postinfection; format: functional
# How it was run: (§1)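 Same guinea pig cage infection and intraperitoneal 4-day, twice-daily regimen. Cage fluid cultured on day 4 and day 10. Result is the number of cage fluid samples without detectable MRSA growth over the total cages per group.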
# [12] = Tmax in cage fluid of Albino guiena pig at 50 mg/kg, ip; format: ADME, organism-based, Cavia porcellus; parameters: dose 50 mg/kg, route intraperitoneal; details: guinea pig
# How it was run: (§2)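 Noninfected male albino guinea pigs (550–600 g) carrying subcutaneous Teflon cages, verified sterile, received one intraperitoneal dose. Cage fluid was aspirated at 1–24 h, two cages per animal, three animals per dose, centrifuged and stored at −20°C. Levels were read by agar diffusion bioassay (S. aureus ATCC 29213; standards in 31% guinea pig serum; limit 1.25 µg/ml). Per-animal parameters are given as mean ± SD; Cmin is the 12 h trough.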
# Staphylococcus aureus [13] = assay: Antibacterial activity against methicillin-resistant Staphylococcus aureus ATCC 43300 infected in Albino guiena pig assessed as cure rate at 25 mg/kg measured on day 10 postinfection; format: functional, organism-based; parameters: dose 25 mg/kg
# How it was run: (§3)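 Male albino guinea pigs, 550–600 g, with four subcutaneous perforated Teflon cages each. Cages infected with 2 × 10^4 CFU MRSA. Intraperitoneal treatment from 24 h post-infection, every 12 h for 4 days (8 doses), ≥3 animals per group. Explanted cages incubated in TSB at 37°C for 48 h, then plated. Cure is the share of cages without MRSA growth.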
# Staphylococcus aureus [14] = assay: Antibacterial activity against 1 x10'6 to 5 x10^6 CFU/ml methicillin-resistant Staphylococcus aureus ATCC 43300 assessed as effect on bacterial count at MIC after 24 hrs by time kill study; format: functional, organism-based
# How it was run: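 MRSA inoculum of 1 × 10^6 to 5 × 10^6 CFU/ml in 10 ml Mueller-Hinton broth. Drug at 1× and 4× MIC; drug-free growth control. Incubated at 37°C. Aliquots plated on Mueller-Hinton agar at 0, 6 and 24 h. Quantification limit 200 CFU/ml. Mean log10 CFU/ml reduction ± SD.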
# Staphylococcus aureus [15] = assay: Antibacterial activity against methicillin-resistant Staphylococcus aureus ATCC 43300 infected in Albino guiena pig assessed as decrease in planktonic bacterial counts in cage fluid at 75 mg/kg after measured on day 10 postinfection; format: functional
# How it was run: (§4)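 Guinea pig subcutaneous cage model infected with 2 × 10^4 CFU MRSA. Intraperitoneal dosing every 12 h for 4 days, starting day 1. Cage-fluid CFU counted on day 1, day 4 (before last dose) and day 10. Δlog10 CFU/ml is day 4 or day 10 minus day 1. Quantification limit 1,000 CFU/ml; negatives set to 3 log10. Median and IQR.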
# [16] = Tmax in cage fluid of Albino guiena pig at 75 mg/kg, ip; format: ADME, organism-based, Cavia porcellus; parameters: dose 75 mg/kg, route intraperitoneal; details: guinea pig; how it was run: as §2
# [17] = Half life in cage fluid of Albino guiena pig at 25 mg/kg, ip; details: guinea pig
# Staphylococcus aureus [18] = assay: Antibacterial activity against methicillin-resistant Staphylococcus aureus ATCC 43300 infected in Albino guiena pig assessed as decrease in planktonic bacterial counts in cage fluid at 50 mg/kg after measured on day 10 postinfection; format: functional; how it was run: as §4
# [19] = Cmin in cage fluid of Albino guiena pig at 50 mg/kg, ip after 12 hrs; format: ADME, organism-based, Cavia porcellus; parameters: dose 50 mg/kg, route intraperitoneal; details: guinea pig, read-out: Cmin; how it was run: as §2
# Staphylococcus aureus [20] = assay: Antibacterial activity against methicillin-resistant Staphylococcus aureus ATCC 43300 infected in Albino guiena pig assessed as decrease in planktonic bacterial counts in cage fluid at 75 mg/kg measured on day 4 postinfection; format: functional; how it was run: as §4
# [21] = Half life in cage fluid of Albino guiena pig at 75 mg/kg, ip; details: guinea pig
# [22] = Cmax in cage fluid of Albino guiena pig at 75 mg/kg, ip after 3 hrs; format: ADME, organism-based, Cavia porcellus, Interstitial fluid; parameters: dose 75 mg/kg, route intraperitoneal; details: guinea pig; how it was run: as §2
# Staphylococcus aureus [23] = assay: Antibacterial activity against methicillin-resistant Staphylococcus aureus ATCC 43300 infected in Albino guiena pig assessed as no. of culture-negative cage fluid samples at 50 mg/kg measured on day 10 postinfection; format: functional; how it was run: as §1
# Staphylococcus aureus [24] = assay: Antibacterial activity against methicillin-resistant Staphylococcus aureus ATCC 43300 infected in Albino guiena pig assessed as no. of culture-negative cage fluid samples at 50 mg/kg measured on day 4 postinfection; format: functional; how it was run: as §1
# Staphylococcus aureus [25] = assay: Antibacterial activity against methicillin-resistant Staphylococcus aureus ATCC 43300 infected in Albino guiena pig assessed as no. of culture-negative cage fluid samples at 25 mg/kg measured on day 10 postinfection; format: functional; how it was run: as §1
# [26] = Cmin in cage fluid of Albino guiena pig at 25 mg/kg, ip after 12 hrs; format: ADME, organism-based, Cavia porcellus; parameters: dose 25 mg/kg, route intraperitoneal; details: guinea pig, read-out: Cmin; how it was run: as §2
# Staphylococcus aureus [27] = assay: Antibacterial activity against methicillin-resistant Staphylococcus aureus ATCC 43300 infected in Albino guiena pig assessed as cure rate at 75 mg/kg measured on day 4 postinfection; format: functional, organism-based; parameters: dose 75 mg/kg; how it was run: as §3
# [28] = Tmax in cage fluid of Albino guiena pig at 25 mg/kg, ip; format: ADME, organism-based, Cavia porcellus; parameters: dose 25 mg/kg, route intraperitoneal; details: guinea pig; how it was run: as §2
# Staphylococcus aureus [29] = assay: Antibacterial activity against methicillin-resistant Staphylococcus aureus ATCC 43300 infected in Albino guiena pig assessed as decrease in planktonic bacterial counts in cage fluid at 25 mg/kg measured on day 4 postinfection; format: functional; how it was run: as §4
# [30] = Cmax in cage fluid of Albino guiena pig at 50 mg/kg, ip after 3 hrs; format: ADME, organism-based, Cavia porcellus, Interstitial fluid; parameters: dose 50 mg/kg, route intraperitoneal; details: guinea pig; how it was run: as §2
# Staphylococcus aureus [31] = assay: Antibacterial activity against methicillin-resistant Staphylococcus aureus ATCC 43300 infected in Albino guiena pig assessed as cure rate at 50 mg/kg measured on day 4 postinfection; format: functional, organism-based; parameters: dose 50 mg/kg; how it was run: as §3
# Staphylococcus aureus [32] = assay: Antibacterial activity against methicillin-resistant Staphylococcus aureus ATCC 43300 infected in Albino guiena pig assessed as decrease in planktonic bacterial counts in cage fluid at 50 mg/kg measured on day 4 postinfection; format: functional; how it was run: as §4
# Staphylococcus aureus [33] = assay: Antibacterial activity against methicillin-resistant Staphylococcus aureus ATCC 43300 infected in Albino guiena pig assessed as inhibition of bacterial growth in cage fluid at 75 mg/kg measured on day 10 postinfection compared to the bacterial growth on day 1; format: functional, organism-based; parameters: dose 75 mg/kg; how it was run: as §4
# [34] = Cmin in cage fluid of Albino guiena pig at 75 mg/kg, ip after 12 hrs; format: ADME, organism-based, Cavia porcellus; parameters: dose 75 mg/kg, route intraperitoneal; details: guinea pig, read-out: Cmin; how it was run: as §2
# [35] = AUC (0 to 24 hrs) in cage fluid of Albino guiena pig at 50 mg/kg, ip; format: ADME, organism-based, Cavia porcellus; parameters: time < 24 hr, dose 50 mg/kg, route intraperitoneal; details: guinea pig
# Staphylococcus aureus [36] = assay: Antibacterial activity against methicillin-resistant Staphylococcus aureus ATCC 43300 infected in Albino guiena pig assessed as no. of culture-negative cage fluid samples at 75 mg/kg measured on day 4 postinfection; format: functional; how it was run: as §1
# [37] = Cmax in cage fluid of Albino guiena pig at 25 mg/kg, ip after 3 hrs; format: ADME, organism-based, Cavia porcellus, Interstitial fluid; parameters: dose 25 mg/kg, route intraperitoneal; details: guinea pig; how it was run: as §2
# [38] = AUC (0 to 24 hrs) in cage fluid of Albino guiena pig at 75 mg/kg, ip; format: ADME, organism-based, Cavia porcellus; parameters: time < 24 hr, dose 75 mg/kg, route intraperitoneal; details: guinea pig
# Staphylococcus aureus [39] = assay: Antibacterial activity against methicillin-resistant Staphylococcus aureus ATCC 43300 infected in Albino guiena pig assessed as no. of culture-negative cage fluid samples at 25 mg/kg measured on day 4 postinfection; format: functional; how it was run: as §1
structure (smiles),measurement,setting,value
C[C@H]1COc2c(N3CCN(C)CC3)c(F)cc3c(=O)c(C(=O)O)cn1c23.C[C@H]1COc2c(N3CCN(C)CC3)c(F)cc3c(=O)c(C(=O)O)cn1c23.O [LEVOFLOXACIN],t1/2,[1],4.2 h
same,Tmax,[2],2.5 h
same,MBC,Staphylococcus aureus [3],0.63 µg/mL
same,Cmax,[4],1500 ng/mL
same,MIC,Staphylococcus aureus [5],0.16 µg/mL
same,concentration at 12 h,[6],300 ng/mL
same,MBC,Staphylococcus aureus [7],> 20 µg/mL
same,AUC(0-t) at 24 h,[8],6100 ng·h/mL
CC(=O)NC[C@H]1CN(c2ccc(N3CCOCC3)c(F)c2)C(=O)O1 [LINEZOLID],AUC(0-t) at 24 h,[9],87800 ng·h/mL
same,half-life,[10],210 min
same,Activity,Staphylococcus aureus [11],17%
same,Tmax,[12],3.3 h
same,Activity,Staphylococcus aureus [13],inactive
same,Activity,Staphylococcus aureus [14],inactive
same,log10CFU/ml,Staphylococcus aureus [15],4.5
same,Tmax,[16],2.8 h
same,half-life,[17],408 min
same,log10CFU/ml,Staphylococcus aureus [18],7.1
same,concentration at 12 h,[19],3700 ng/mL
same,MBC,Staphylococcus aureus [3],> 20 µg/mL
same,log10CFU/ml,Staphylococcus aureus [20],4.6
same,half-life,[21],156 min
same,Cmax,[22],18100 ng/mL
same,Activity,Staphylococcus aureus [23],0%
same,Activity,Staphylococcus aureus [24],17%
same,Activity,Staphylococcus aureus [25],0%
same,concentration at 12 h,[26],3000 ng/mL
same,MIC,Staphylococcus aureus [5],2.5 µg/mL
same,Activity,Staphylococcus aureus [27],inactive
same,Tmax,[28],3 h
same,log10CFU/ml,Staphylococcus aureus [29],4.5
same,Cmax,[30],12700 ng/mL
same,Activity,Staphylococcus aureus [31],inactive
same,log10CFU/ml,Staphylococcus aureus [32],5.1
same,MBC,Staphylococcus aureus [7],> 20 µg/mL
same,Activity,Staphylococcus aureus [33],Active
same,concentration at 12 h,[34],2500 ng/mL
same,AUC(0-t) at 24 h,[35],119 µg·h/mL
same,Activity,Staphylococcus aureus [36],25%
same,Cmax,[37],6800 ng/mL
same,AUC(0-t) at 24 h,[38],126 µg·h/mL
same,Activity,Staphylococcus aureus [39],8%
